# Sampled rows, rich in hits. Any-hit rate of the full collection: about 3.4%.
# RanGTP-Impb inh – inhibitors of RanGTP-importin-beta interaction, primary screen, biochemical, FRET, CFP-Ran, YFP-importin-beta, homogeneous; cell-free CFP-Ran/YFP-importin-beta FRET ratio; inhibition, % (test concentration not listed); hit rate 1.1% among 300,000;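 active = more than half of the replicate wells show a fall in the fluorescence ratio signal beyond about 16%, limit read from the data, passing the limit was not always enough; inconclusive = exactly half of the replicate wells pass the set limit; inactive = fewer than half of replicates pass the limit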;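 also: 0% = DMSO wells and 100% = Ran loaded with GDP instead of GTP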
# PHOSPHO1 inh – inhibitors of human PHOSPHO1 phosphatase. inhibition, % at 13.3 µM. recombinant PHOSPHO1, absorbance phosphatase assay. Q8TCT1. hit rate 1.1% among 290,000; in the data active = inhibition above about 60%
# Wee1 stabilizer – human Wee1 degradation inhibition, primary screen; HeLa Luc-Wee1K328M stability, luciferase luminescence; 100% = proteasome inhibitor MG132 effect; reporter increase, % at 5 µM; hit rate 1.2% among 220,000; AID 1321;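 active = activation above the mean of all tested compounds plus 3 SD, set per screening run, cut at about 8.8% in these data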;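 also: cells exposed to compound for 20 h before luminescence read; 0% = DMSO alone and 100% = MG132 at 30 µM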
# HMGR II inh – E. faecalis class II HMG-CoA reductase inhibition. purified E. faecalis HMGR, NADPH absorbance 340 nm kinetic. hit rate 0.41% among 190,000. inhibition, % at 10 µM;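 active = inhibition above a set limit, the median over all tested compounds plus 3 SD, cut at about 9.5% in these data; inconclusive = no clear call, values can overlap the other calls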;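 also: enzyme runs in reverse so mevalonate oxidation gives rising NADPH absorbance; 0% = complete reaction with DMSO and 100% = background rate lacking mevalonate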
# Runt-CBFb FRET – Runt domain-CBFb interaction inhibition | Q01196+Q13951 | Cerulean-Runt/Venus-CBFb FRET ratio 530/480, 1 h | inhibition, % at 20 µM | hit rate 0.46% among 220,000 | AID 1496;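 active = inhibition over about 50% at 20 µM in the single-dose screen, limit read from the data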;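 also: 0% = DMSO wells and 100% = excess unlabeled CBFb competitor control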
# Target sequence (Q01196 whole entry, looked up, the tested form may be a part): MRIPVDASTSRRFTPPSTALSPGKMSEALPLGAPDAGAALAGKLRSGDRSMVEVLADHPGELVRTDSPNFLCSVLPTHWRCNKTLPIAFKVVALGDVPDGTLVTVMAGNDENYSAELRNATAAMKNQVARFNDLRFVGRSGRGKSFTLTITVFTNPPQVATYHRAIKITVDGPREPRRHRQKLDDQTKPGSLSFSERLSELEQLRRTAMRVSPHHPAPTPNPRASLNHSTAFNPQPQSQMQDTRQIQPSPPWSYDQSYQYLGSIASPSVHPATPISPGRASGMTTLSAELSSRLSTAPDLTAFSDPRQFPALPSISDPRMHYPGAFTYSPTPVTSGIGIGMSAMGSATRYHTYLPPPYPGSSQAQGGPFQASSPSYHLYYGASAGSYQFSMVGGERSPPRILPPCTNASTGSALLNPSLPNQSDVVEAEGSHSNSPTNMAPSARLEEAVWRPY
# Target sequence (Q13951 whole entry, looked up, the tested form may be a part): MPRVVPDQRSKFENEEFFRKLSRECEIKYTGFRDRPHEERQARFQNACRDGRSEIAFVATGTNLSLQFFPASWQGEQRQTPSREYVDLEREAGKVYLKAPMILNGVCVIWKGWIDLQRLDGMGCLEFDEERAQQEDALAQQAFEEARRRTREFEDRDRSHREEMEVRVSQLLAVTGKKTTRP
#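 System: Cerulean-labeled Runt domain protein | Quantity: 100 nM of each labeled protein | Schedule: 1 h compound exposure, room temperature | Detection: Fluorescence energy transfer, 422 nm excitation, 530/480 nm emission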
# Runt-SMMHC FRET – Runt domain-CBFb-SMMHC interaction inhibition; Cerulean-Runt/Venus-CBFb-SMMHC FRET ratio 530/480, 1 h; Q01196+Q13951; AID 1434; inhibition, % at 20 µM; hit rate 0.74% among 220,000;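 active = mean inhibition across duplicate retests at 20 µM reaching about 50%, limit read from the data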;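 also: 0% = DMSO wells and 100% = wells with excess untagged CBFb-SMMHC; inhibitors lower the FRET ratio by blocking Runt binding to CBFb-SMMHC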
# An asterisk follows results filed as active; ? = inconclusive; nt = not tested or not shown.
SMILES,RanGTP-Impb inh,PHOSPHO1 inh,Wee1 stabilizer,HMGR II inh,Runt-CBFb FRET,Runt-SMMHC FRET
Fc1ccccc1-c1nc(NCCCN2CCOCC2)c2ccccc2n1,2,5,-2,-1,-3,2
O=C1C2C3C=CC(C2C(=O)N1c1ccccc1O)C1C2C(=O)N(c4ccccc4O)C(=O)C2C31 (stereo unspecified),-4,37,8.8*,-3,-1,0
Cc1ccc(S(=O)(=O)N(Cc2cc3cccc(C)c3[nH]c2=O)c2ccccc2)cc1,0,-10,9.1*,-3,0,2
Cc1[nH]c2ccc(F)cc2c(=O)c1SC(F)(F)C(F)C(F)(F)F (stereo unspecified),-5,88*,2,-4,4,0
OCC(Cc1ccccc1)Nc1c2ccccc2nc2ccccc12 (stereo unspecified),118*,-6,-1,-5,61*,59*
Cc1cc(NCCCN2CCOCC2)n2ncc(-c3ccccc3)c2n1,2,-6,11*,2,-2,4
CCOc1ccc(N2C(=O)Nc3ccccc3C2(O)C(=O)NCc2ccc(C)cc2)cc1 (stereo unspecified),1,16,12*,-2,1,2
CN(C)CCCNc1c2ccccc2nc2ccccc12,108*,nt,nt,nt,nt,nt
O=c1[nH]c(=O)c2nc(-c3ccc(Cl)cc3)cnc2[nH]1,94*,26,4,2,20,nt
CCS(=O)(=O)N1CCC2(CC1)OCCN2S(=O)(=O)c1ccc(OC)cc1,5,nt,nt,nt,nt,nt
COC(=O)c1ccc(NC(=O)Nc2ccccc2C)cc1,-2,18,-2,-1,nt,4
CC1CCN(C(=O)Cn2cc(S(=O)(=O)CC(=O)N3CCOCC3)c3ccccc32)CC1,-2,-1,nt,nt,nt,nt
Cc1ccn(CC(C)C(=O)O)n1 (stereo unspecified),4,12,9.6*,1,3,2
O=C(NCC(=O)N1CCN(c2ccccc2O)CC1)c1ccccc1,2,19,nt,nt,nt,nt
CC1OC23CCCCC2C(C#N)(C(=N)O3)C1(C#N)C#N (stereo unspecified),8,-16,2,-2,27,38
COCCNC(=O)CSc1nnc(CCCN2C(=O)c3cccc4cccc(c34)C2=O)n1-c1ccccc1,-2,-3,0,2,-3,-1
Oc1c(C=Nc2cccnc2)sc2ccccc12,22*,-18,4,1,34,63*
Cc1ccc(CN(c2ccc(C(=O)N3CCOCC3)cc2)S(C)(=O)=O)cc1,11,-28,10.0*,-1,-2,0
CCC1OC23CCCCC2C(C#N)(C(=N)O3)C1(C#N)C#N (stereo unspecified),27*,38,-3,-1,24,52
O=C(NC1CCC(NC(=O)C(F)(F)C(F)F)CC1)C(F)(F)C(F)F (stereo unspecified),-2,-22,-3,2,-1,-5
NC(=O)c1cccc2c3c([nH]c12)CCCC3,85*,16,-3,1,1,4
CC1OC2(C)OC(=N)C1(C#N)C(C#N)(C#N)C2c1ccccc1 (stereo unspecified),23*,-5,0,-8,30,50
COc1ccccc1C(=O)Nc1ccc2c(c1)CN(Cc1cnc(C)s1)CC2,3,29,nt,nt,nt,nt
CC(=O)NCCN=Cc1sc2ccccc2c1O,31*,9,0,-1,31,60*
Cc1ccsc1CN(C)C(=O)CCc1nnc(COc2ccccc2)o1,2,8,-3,-3,nt,nt
SMILES,RanGTP-Impb inh,PHOSPHO1 inh,Wee1 stabilizer,HMGR II inh,Runt-CBFb FRET,Runt-SMMHC FRET
COC(=O)c1ccc(NC(=O)Nc2ccccc2F)cc1,2,57,7,17*,0,-2
OC(CCc1ccncc1)COc1ccccc1 (stereo unspecified),-1,nt,nt,nt,nt,nt
CCCCC1OC2(C)OC(=N)C1(C#N)C(C#N)(C#N)C2c1ccccc1 (stereo unspecified),nt,-14,2,1,21,53
C=CCNC(=S)NNC(=O)c1cccn(Cc2cccc(Cl)c2)c1=O,4,79*,0,-1,-3,2
COc1ccc(OCC(=O)c2c(O)c3ccccc3oc2=O)cc1,6,-35,0,-3,9,8
CCCC1OC23CCCCC2C(C#N)(C(=N)O3)C1(C#N)C#N (stereo unspecified),33*,17,5,2,25,33

# Screening results: PubChem, several laboratories
